ChEMBL document CHEMBL4265973, “Broad-spectrum antibacterial amphiphilic aminoglycosides: A new focus on the structure of the lipophilic groups extends the series of active dialkyl neamines” (Eur J Med Chem, 2018)
Values after ≈ are worked out from the molar mass of the structure shown. Active and inactive are the calls of the source. No cut-off for these calls is given here.

What was measured:
[1] = tested on: J774; experiment: (§1) Cytotoxicity against mouse J774 cells assessed as cell viability at 10 uM after 24 hrs by MTT assay relative to control; type: cell-based; conditions: j774, 24 h, 10 µM
In short: (§2)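 Murine J774 macrophages are exposed for 24 h to compound at 10 or 30 µM, then given 0.2 mg/mL MTT for 1 h. The reaction is stopped with DMSO and OD read at 570 nm; viability is metabolic activity as % of control. The number of independent experiments is given per value.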

[2] = tested on: J774; experiment: (§3) Cytotoxicity against mouse J774 cells assessed as cell viability at 30 uM after 24 hrs by MTT assay relative to control; type: cell-based; conditions: j774, 24 h, 30 µM; in short: as §2
[3] = tested on: Staphylococcus aureus; experiment: Antibacterial activity against Staphylococcus aureus ATCC 25923 by microdilution assay; type: functional
In short: (§4)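 Broth microdilution MIC per CLSI recommendations, fresh culture in cation-adjusted Mueller-Hinton broth, starting inoculum 10^6 cells.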

[4] = tested on: Staphylococcus aureus; experiment: Antibacterial activity against Staphylococcus aureus SA-1 expressing NorA pump by microdilution assay
[5] = tested on: Staphylococcus aureus; experiment: Antibacterial activity against methicillin-resistant Staphylococcus aureus ATCC 33592 by microdilution assay; type: functional; in short: as §4
[6] = tested on: Pseudomonas aeruginosa; experiment: Antibacterial activity against Pseudomonas aeruginosa ATCC 27853 by microdilution assay; type: functional
In short: (§5)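 Broth microdilution per CLSI recommendations, using a fresh culture in cation-adjusted Mueller-Hinton broth (CA-MHB) and a starting inoculum of 10^6 cells; the MIC is the value read.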

[7] = tested on: Pseudomonas aeruginosa; experiment: Antibacterial activity against Pseudomonas aeruginosa FO3 harboring AAC6'-2A by microdilution assay; type: functional; in short: as §4
[8] = tested on: Pseudomonas aeruginosa; experiment: Antibacterial activity against Pseudomonas aeruginosa PA22 harboring surexp MexXY by microdilution assay; type: functional; in short: as §4
[9] = tested on: Pseudomonas aeruginosa; experiment: Antibacterial activity against Pseudomonas aeruginosa PA406 harboring triABC deletion mutant by microdilution assay; type: functional; in short: as §4
[10] = tested on: Acinetobacter lwoffii; experiment: Antibacterial activity against Acinetobacter lwoffii ATCC 17925 by microdilution assay; type: functional; in short: as §5
[11] = tested on: Acinetobacter lwoffii; experiment: Antibacterial activity against Acinetobacter lwoffii AI.88-483 harboring APH3'-6A by microdilution assay; type: functional; in short: as §4
[12] = tested on: Escherichia coli; experiment: Antibacterial activity against Escherichia coli PAZ505H8101 harboring AAC6'-1B by microdilution assay; type: functional; in short: as §4
[13] = tested on: Escherichia coli; experiment: Antibacterial activity against Escherichia coli L8058.1 harboring ANT2'-1A by microdilution assay; type: functional; in short: as §4
[14] = tested on: Klebsiella pneumoniae; experiment: Antibacterial activity against Klebsiella pneumoniae 700603 by microdilution assay; type: functional; in short: as §5
[15] = as §1; type: cell-based; conditions: J774 cells, read-out: Activity; in short: as §2
[16] = as §3; type: cell-based; conditions: J774 cells, read-out: Activity; in short: as §2
[17] = tested on: Pseudomonas aeruginosa; experiment: Antibacterial activity against Pseudomonas aeruginosa ATCC 27853 after 15 to 38 days by microdilution assay; type: functional
[18] = tested on: Escherichia coli; experiment: microbe, parasite or virus in culture; conditions: ATCC 25922
[19] = tested on: Pseudomonas aeruginosa; experiment: Antibacterial activity against Pseudomonas aeruginosa ATCC 27853 measured over 1 month by microdilution assay; type: functional, organism-based
In short: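 Serial passage of P. aeruginosa ATCC 27853 held continuously at half the MIC for up to 38 days. […] The new minimal inhibitory concentration is read by visual inspection, confirmed by agar dilution, and the drug level raised to match.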

[20] = tested on: Pseudomonas aeruginosa; experiment: microbe, parasite or virus in culture; conditions: ATCC 27853

Compound | Activity [1] | Activity [2] | MIC [3] | MIC [4] | MIC [5] | MIC [6] | MIC [7] | MIC [8] | MIC [9] | MIC [10] | MIC [11] | MIC [12] | MIC [13] | MIC [14] | viability at 24 h, 10 µM [15] | viability at 24 h, 30 µM [16] | MIC [17] | MIC [18] | Activity [19] | MIC [20]
GENTAMICIN | 88.4% | 82.9% |  |  |  |  |  |  |  |  |  |  |  |  |  |  |  |  |  | 
CCCCCCCCCO[C@@H]1[C@@H](N)[C@@H](O[C@H]2[C@H](O)[C@@H](OCCCCCCCCC)[C@H](N)C[C@@H]2N)O[C@H](CN)[C@H]1O |  |  | 1 µg/mL (≈ 1.74 µM) | 1 µg/mL (≈ 1.74 µM) | 2 to 4 µg/mL (≈ 3.48 to 6.96 µM) | 2 to 4 µg/mL (≈ 3.48 to 6.96 µM) | 4 to 8 µg/mL (≈ 6.96 to 13.9 µM) | 4 µg/mL (≈ 6.96 µM) | 2 to 4 µg/mL (≈ 3.48 to 6.96 µM) | 2 µg/mL (≈ 3.48 µM) | 16 µg/mL (≈ 27.8 µM) | 2 to 4 µg/mL (≈ 3.48 to 6.96 µM) | 2 to 4 µg/mL (≈ 3.48 to 6.96 µM) | 4 µg/mL (≈ 6.96 µM) | 86.7% | 67.4% | 4 µg/mL (≈ 6.96 µM) | 2 to 4 µg/mL (≈ 3.48 to 6.96 µM) |  | 
NC[C@H]1O[C@H](O[C@H]2[C@H](O)[C@@H](OCCCc3ccc4ccccc4c3)[C@H](N)C[C@@H]2N)[C@H](N)[C@@H](OCCCc2ccc3ccccc3c2)[C@@H]1O |  |  | 2 µg/mL (≈ 3.04 µM) | 2 µg/mL (≈ 3.04 µM) | 2 µg/mL (≈ 3.04 µM) | 8 to 16 µg/mL (≈ 12.1 to 24.3 µM) | 16 µg/mL (≈ 24.3 µM) | 16 µg/mL (≈ 24.3 µM) | 2 to 4 µg/mL (≈ 3.04 to 6.07 µM) | 4 µg/mL (≈ 6.07 µM) | 32 to 64 µg/mL (≈ 48.6 to 97.1 µM) | 4 to 8 µg/mL (≈ 6.07 to 12.1 µM) | 16 µg/mL (≈ 24.3 µM) | 32 µg/mL (≈ 48.6 µM) | 91.1% | 89.5% |  | 8 µg/mL (≈ 12.1 µM) | Active | 
O=C(O)c1cn(C2CC2)c2cc(N3CCNCC3)c(F)cc2c1=O [CIPROFLOXACIN] |  |  |  |  |  |  |  |  |  |  |  |  |  |  |  |  |  |  | Active | 16 µg/mL (≈ 48.3 µM)
CCCCCCCO[C@@H]1[C@@H](O)[C@H](O[C@H]2O[C@H](CN)[C@@H](O)[C@H](O)[C@H]2N)[C@@H](N)C[C@H]1N |  |  | > 128 µg/mL | > 128 µg/mL | > 128 µg/mL | > 128 µg/mL | > 128 µg/mL | > 128 µg/mL | > 128 µg/mL | 64 µg/mL (≈ 152 µM) | > 128 µg/mL | > 128 µg/mL | > 128 µg/mL | > 128 µg/mL | 84.3% | 71.3% |  | > 128 µg/mL |  | 
CCCCCCCCCCCO[C@@H]1[C@@H](N)[C@@H](O[C@H]2[C@H](O)[C@@H](OCCCCCCCCCCC)[C@H](N)C[C@@H]2N)O[C@H](CN)[C@H]1O |  |  | 8 µg/mL (≈ 12.7 µM) | 8 µg/mL (≈ 12.7 µM) | 64 µg/mL (≈ 101 µM) | 16 µg/mL (≈ 25.4 µM) | 16 µg/mL (≈ 25.4 µM) | 16 µg/mL (≈ 25.4 µM) | 16 µg/mL (≈ 25.4 µM) | 32 µg/mL (≈ 50.7 µM) | 32 µg/mL (≈ 50.7 µM) | 16 µg/mL (≈ 25.4 µM) | 16 µg/mL (≈ 25.4 µM) | 32 µg/mL (≈ 50.7 µM) | 81.7% | 14.1% |  | 4 µg/mL (≈ 6.34 µM) |  | 
CCCCCCCCCCO[C@@H]1[C@@H](N)[C@@H](O[C@H]2[C@H](O)[C@@H](OCCCCCCCCCC)[C@H](N)C[C@@H]2N)O[C@H](CN)[C@H]1O |  |  | 1 µg/mL (≈ 1.66 µM) | 1 µg/mL (≈ 1.66 µM) | 1 to 2 µg/mL (≈ 1.66 to 3.32 µM) | 4 µg/mL (≈ 6.63 µM) | 4 µg/mL (≈ 6.63 µM) | 4 µg/mL (≈ 6.63 µM) | 8 µg/mL (≈ 13.3 µM) | 2 µg/mL (≈ 3.32 µM) | 64 µg/mL (≈ 106 µM) | 8 µg/mL (≈ 13.3 µM) | 128 µg/mL (≈ 212 µM) | 16 µg/mL (≈ 26.5 µM) | 85.5% | 14.5% |  | 2 µg/mL (≈ 3.32 µM) |  | 
NC[C@H]1O[C@H](O[C@H]2[C@H](O)[C@@H](O)[C@H](N)C[C@@H]2N)[C@H](N)[C@@H](OCCCc2ccc3ccccc3c2)[C@@H]1OCCCc1ccc2ccccc2c1 |  |  |  |  |  |  |  |  |  |  |  |  |  |  |  |  |  |  | Active | 
